# RGS4 inh – inhibitors of human RGS4; HEK293 M3R/RGS4 inducible, Fluo-4 calcium flux; stronger effect = higher value; triggered by carbachol at its EC20; P49798; hit rate 0.45% among 310,000; B-score at 10 µM;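 active = B-score, a plate-corrected calcium signal, over three deviations above library mean, with baseline fluorescence within five deviations of library mean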;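 also: RGS4 expression induced by doxycycline in cells with stable M3 receptor; B-score is computed from the integrated fluorescence ratio over baseline after carbachol; higher B-score means a larger calcium signal and so more RGS4 inhibition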
# Target sequence (P49798 whole entry, looked up): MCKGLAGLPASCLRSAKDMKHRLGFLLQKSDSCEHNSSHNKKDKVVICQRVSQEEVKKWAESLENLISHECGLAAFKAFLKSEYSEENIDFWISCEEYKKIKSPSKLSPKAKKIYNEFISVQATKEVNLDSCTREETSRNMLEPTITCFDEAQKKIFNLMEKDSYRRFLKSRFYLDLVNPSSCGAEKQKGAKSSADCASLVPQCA
# MrgX1 antag – antagonists of human MrgX1 receptor; Q96LB2; MRGX1-HEK293 calcium flux, Fluo-4, BAM8-22 antagonism; stronger effect = lower value; hit rate 1.3% among 310,000; AID 588676; B-score at 10 µM;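 active = calcium-response B-score plate-corrected more than 3 library SD below zero, starting fluorescence within 5 deviations, no agonist response on first addition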;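 also: peak minus trough fluorescence over baseline after final BAM8-22 challenge near maximal dose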
# Target sequence (Q96LB2 whole entry, looked up): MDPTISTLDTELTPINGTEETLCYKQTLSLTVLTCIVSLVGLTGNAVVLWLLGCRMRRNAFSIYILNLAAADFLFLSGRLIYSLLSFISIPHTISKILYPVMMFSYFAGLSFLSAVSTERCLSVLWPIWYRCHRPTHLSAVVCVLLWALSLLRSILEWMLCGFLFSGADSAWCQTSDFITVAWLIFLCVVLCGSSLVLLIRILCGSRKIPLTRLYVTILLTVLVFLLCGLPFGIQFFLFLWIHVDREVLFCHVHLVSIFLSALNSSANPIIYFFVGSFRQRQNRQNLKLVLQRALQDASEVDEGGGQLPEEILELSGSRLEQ
# MrgX1 PAM – allosterically activates human MrgX1 receptor signaling; hit rate 0.63% among 310,000; Q96LB2; B-score at 10 µM; MrgX1-HEK293, Fluo-4 calcium flux, FDSS; stronger effect = higher value;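 active = plate-corrected calcium response at least 3 library SD above typical, normal starting fluorescence, not activating the receptor alone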;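 also: compound read alongside a low EC10 to EC30 dose of BAM8-22 agonist; peak minus trough fluorescence over baseline measured at the second addition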
# MrgX1 agonist – activates human MrgX1 receptor signaling | hit rate 0.44% among 310,000 | B-score at 10 µM | AID 588627 | MrgX1-HEK293 cells, Fluo-4 calcium fluorescence, agonist mode; stronger effect = higher value | Q96LB2;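 active = calcium response B-score plate-corrected fluorescence ratio at least 3 library SD, with starting fluorescence B-score inside 5 SD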
#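 Test system: HEK293 cells stably expressing human MrgX1 receptor; Input: fifteen thousand cells per well; Dosing: compound delivered in addition one of three; Schedule: overnight seeding, then 1 h dark dye loading; Technique: Fluo-4 NW calcium fluorescence; Measure: B-scored fluorescence response ratio; Controls: positive and negative controls per plate.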
# RGS4 act – RGS4 potentiation or activation | B-score at 10 µM | HEK293 M3R/inducible RGS4, carbachol calcium flux Fluo4; stronger effect = lower value | hit rate 0.92% among 310,000;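 active = B-score of the integrated calcium signal more than 4 SD below the library mean, with starting fluorescence not abnormally high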;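 also: negative B-score means reduced calcium response which marks RGS4 activation or potentiation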
#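 test system = HEK293 cells with stable M3R and inducible RGS4 | schedule = recording 10 s baseline at 1 Hz, 100 s post-agonist | technique = Fluo4-AM (2 µM) calcium-flux fluorescence, kinetic read | measure = Agonist-evoked peak-minus-minimum fluorescence over baseline, integrated ratio, B score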
# Starred values were filed as active, the others as inactive; i = inactive; nt = no result given. This is a sample that favours compounds with a hit; in the whole collection about 3.5% have one here.
SMILES,RGS4 inh,MrgX1 antag,MrgX1 PAM,MrgX1 agonist,RGS4 act
CN1C(=O)c2ccccc2NC(=O)C1Cc1ccccc1 (stereo unspecified),i,i,i,i,i
Cc1cc(C=C2C(=O)NC(=S)NC2=O)c(C)n1C1CCCC1,i,i,i,i,i
CCN(CC)c1ccc(CNCCc2ccccc2F)cc1,i,i,i,i,-6.97*
C=CCN=C(SCC(=O)c1ccc(Cl)cc1)c1c(O)n(C)c(=O)n(C)c1=O,i,i,i,i,i
CCc1cc2c(s1)N(CC(=O)OC)C(=O)CN=C2c1ccccc1OC,i,i,i,i,i
O=C(O)c1ccc(-[n+]2c(-c3ccccc3)cc(-c3ccccc3)cc2-c2ccccc2)cc1,i,i,i,i,i
Nc1ccc2ccc3cccc[n+]3c2c1,i,i,i,i,-7.59*
O=C(c1c[nH]c2ccc(S(=O)(=O)N3CCOCC3)cc2c1=O)N1CCC2(CC1)OCCO2,i,i,i,i,i
O=C(Nc1ccc(Cl)cc1)OC1CN2CCC1CC2 (stereo unspecified),i,i,i,i,i
CCOc1cc2c(cc1OCC)-n1cccc1C(c1ccc(OC)cc1)NC2 (stereo unspecified),i,-8.45*,i,i,i
Cc1cc(OC(=O)c2ccco2)c2c3c(c(=O)oc2c1)CCCC3,i,i,i,i,i
CCOP(=O)(C#Cc1ccccc1)C(O)c1ccc(Br)cc1 (stereo unspecified),i,i,16.8*,i,i
O=P(Nc1ccccc1)(Oc1ccccc1)Oc1ccccc1,i,i,i,i,i
CCOc1ccccc1N=C1SCCCN1C,i,i,i,i,i
CN[C@H]1C[C@H]2O[C@@](C)([C@H]1OC)n1c3ccccc3c3c4c(c5c6ccccc6n2c5c31)C(=O)NC4,4.93*,i,10.2*,i,i
Cc1c(C(=O)N2CCC3(CC2)OCCO3)oc2ccc(S(=O)(=O)N3CCCCC3)cc12,i,-5.27*,i,i,i
CCC(C(=O)N1CCC2(CC1)OCCO2)n1c2ccccc2c2nc(=O)cc(C)n21 (stereo unspecified),i,i,i,i,i
Nc1ccc(CCN2CCN(c3cccc(C(F)(F)F)c3)CC2)cc1,i,i,i,i,i
C/C=C(\C)C(=O)OC1C(C)=C2C(C1OC(=O)CCCCC)C(C)(OC(C)=O)CC(OC(=O)CCC)C1(O)C2OC(=O)C1(C)O (stereo unspecified),i,i,i,49.3*,-8.9*
CCn1c(O)c(/C=N/NC(=O)c2ccccc2)c(=O)n(CC)c1=S,i,i,i,48.6*,i
CN(C)c1ccc(P(=S)(N(C)C)N(C)C)cc1,i,i,i,i,i
C=CCN1C(=O)/C(=C\c2ccc(N3CCOCC3)o2)C(=O)NC1=S,i,i,i,i,i
CCCCCCOc1ccc(CN2CCN(CCO)CC2)cc1,i,i,i,i,-7.33*
CCCCn1c(O)c(C(C)=NC(Cc2c[nH]c3ccccc23)C(=O)OC)c(=O)[nH]c1=O (stereo unspecified),i,i,i,i,i
O=c1[nH]c(O)c(/C=C2/C=CC(c3cc(Cl)ccc3Cl)=N2)c(=O)[nH]1,i,-7*,i,i,i
SMILES,RGS4 inh,MrgX1 antag,MrgX1 PAM,MrgX1 agonist,RGS4 act
Clc1ccc2c(c1)C(OC1CN3CCC1CC3)c1ccccc1CS2 (stereo unspecified),i,i,i,i,-8.62*
C[C@]12CCC3=C4CCC(=O)C=C4CC[C@H]3C1CC[C@@H]2O (stereo partly specified),i,i,i,i,i
Cc1cccc(-n2c(O)c(/C=C/C=Nc3ccccc3)c(=O)[nH]c2=O)c1,i,i,i,i,i
Cc1ccc2c(c1)CC1(CN2C)C(=O)NC(=O)N(c2ccccc2C)C1=O (stereo unspecified),i,-8.46*,i,i,i
CCN1C(=O)C(=Cc2ccc(C)s2)C(=O)N(CC)C1=S,i,i,i,i,i
COc1ccc(C(=O)O/N=C(/C(N)=O)P(=O)(OC(C)C)OC(C)C)cc1,i,i,i,i,-7.67*
Clc1ccc(OCC#CCN2CCCCCC2)cc1,i,i,i,i,-7.02*
CC/C(=N\N1CCCCCC1)c1c(O)n(-c2ccc(C)cc2)c(=O)[nH]c1=O,i,i,11.3*,i,i
CN1C(=O)/C(=C/c2ccc(N3CCCCCC3)o2)C(=O)NC1=S,i,i,i,32*,i
C/C=C1/CC(C)C(C)(O)C(=O)OCC2CCN3CCC(OC1=O)C23 (stereo unspecified),i,i,i,i,-8.22*
CC[C@H](C)[C@@H]1O[C@@]2(C=CC1C)CC1C[C@@H](CC=C(C)C(O[C@H]3CC(OC)C(O[C@H]4CC(OC)C(O)C(C)O4)C(C)O3)C(C)C=CC=C3CO[C@@H]4C(O)C(C)=C[C@@H](C(=O)O1)[C@]34O)O2 (stereo partly specified),nt,i,i,i,nt
CC(C)OP(=O)(O)NC(=O)c1ccccc1,i,i,i,i,i
Cc1ccsc1C(=O)C1CCCN(Cc2cccn2-c2ccccn2)C1 (stereo unspecified),i,i,i,i,i
C=C(C=O)CC1CC(O)[C@]2(C)OC3C[C@@H]4OC5C[C@]6(C)O[C@]7(C)CCC8OC9C[C@]%10(C)OC(/C(C)=C\CO)C(O)CC%10OC9CC(C)C8OC7CC6O[C@]5(C)C/C=C\C4OC3CC2O1 (stereo partly specified),nt,i,i,i,nt
Cc1cc(OC(=O)c2cccs2)c2c3c(c(=O)oc2c1)CCCC3,i,i,i,i,-7.34*
O=C1NC(=O)C(=Cc2ccc(OCCOc3ccc([N+](=O)[O-])cc3)cc2)C(=O)N1,i,-4.85*,i,i,i
Cc1ccc(Cn2cc(C=O)c(-c3ccc(F)cc3)n2)cc1,i,i,7.57*,i,i
Oc1ccccc1-[n+]1c(-c2ccccc2)cc(-c2ccccc2)cc1-c1ccccc1,i,i,12.5*,i,-7.4*
CC(C)CCn1c(=O)c(C(=O)Nc2ccccc2S(N)(=O)=O)c(O)c2ccccc21,i,i,i,i,i
COC(=O)C1=C(c2cc3ccccc3o2)C[C@@H]2CC[C@H]1N2C(=O)NCc1ccc(C(F)(F)F)cc1,i,i,9.17*,i,i
CN1CCN(c2ccc(N)cc2Cl)CC1,i,-5.26*,i,i,i
NC(=O)c1ccc(N=Nc2c(O)[nH]c(=O)[nH]c2=O)cc1,i,i,i,i,i

# Screens deposited in PubChem BioAssay by Johns Hopkins Ion Channel Center.
